Active and inactive are the calls of the source. The calls are words filed in the database; no cut-off is given here.
Legend:
[1] = target: T1, Metabotropic glutamate receptor 8 (Homo sapiens, UniProt O00222); assay: Agonist activity at mGlu8 (unknown origin) expressed in HEK293 cells coexpressing chimeric Gq/i protein assessed as [3H]inositol phosphate accumulation after 30 mins by scintillation and luminescence counting method; format: functional, cell-based
Procedure, shortened: (§1)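 Receptor transiently co-expressed in HEK293 cells (electroporation) with chimeric G-protein and glutamate transporter EAAT3. Cells labelled overnight with 3H-myoinositol, stimulated with agonist 30 min, lysed 1 h in cold 0.1 M formic acid. 3H-IP isolated on Dowex ion exchange and counted. IP expressed relative to IP plus membrane radioactivity. Points in triplicate; EC50 from Hill-equation fit.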

[2] = target: T2, Metabotropic glutamate receptor 6 (Homo sapiens, UniProt O15303); assay: Agonist activity at mGlu6 (unknown origin) expressed in HEK293 cells coexpressing chimeric Gq/i protein assessed as [3H]inositol phosphate accumulation after 30 mins by scintillation and luminescence counting method; format: functional, cell-based; procedure, shortened: as §1
T2 sequence (O15303 whole entry): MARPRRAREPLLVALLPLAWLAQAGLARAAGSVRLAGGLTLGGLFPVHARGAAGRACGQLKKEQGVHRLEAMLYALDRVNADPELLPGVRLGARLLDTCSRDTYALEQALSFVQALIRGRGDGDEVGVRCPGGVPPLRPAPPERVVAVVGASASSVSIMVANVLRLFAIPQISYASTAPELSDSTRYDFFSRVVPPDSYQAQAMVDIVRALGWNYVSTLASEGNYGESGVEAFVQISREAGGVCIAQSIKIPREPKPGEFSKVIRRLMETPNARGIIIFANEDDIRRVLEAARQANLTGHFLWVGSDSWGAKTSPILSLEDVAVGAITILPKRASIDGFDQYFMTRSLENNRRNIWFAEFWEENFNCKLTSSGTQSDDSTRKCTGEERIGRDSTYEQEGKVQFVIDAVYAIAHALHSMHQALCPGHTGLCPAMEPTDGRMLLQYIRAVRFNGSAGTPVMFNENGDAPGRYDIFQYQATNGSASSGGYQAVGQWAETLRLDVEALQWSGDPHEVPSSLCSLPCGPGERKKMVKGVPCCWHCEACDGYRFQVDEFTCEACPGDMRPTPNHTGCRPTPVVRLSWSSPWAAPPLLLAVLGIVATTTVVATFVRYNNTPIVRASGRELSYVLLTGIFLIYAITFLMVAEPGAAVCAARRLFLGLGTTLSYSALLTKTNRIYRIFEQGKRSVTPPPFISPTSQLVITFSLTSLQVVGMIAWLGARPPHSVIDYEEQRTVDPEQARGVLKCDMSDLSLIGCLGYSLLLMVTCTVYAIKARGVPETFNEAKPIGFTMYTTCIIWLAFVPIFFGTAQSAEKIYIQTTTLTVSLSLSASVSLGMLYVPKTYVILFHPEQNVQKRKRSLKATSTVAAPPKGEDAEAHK

[3] = target: T3, Metabotropic glutamate receptor 4 (Homo sapiens, UniProt Q14833); assay: Agonist activity at mGlu4 (unknown origin) expressed in HEK293 cells coexpressing chimeric Gq/i protein assessed as increase in intracellular calcium accumulation by Fluo-4 AM dye based fluorescence assay; format: functional, cell-based
T3 sequence (Q14833 whole entry): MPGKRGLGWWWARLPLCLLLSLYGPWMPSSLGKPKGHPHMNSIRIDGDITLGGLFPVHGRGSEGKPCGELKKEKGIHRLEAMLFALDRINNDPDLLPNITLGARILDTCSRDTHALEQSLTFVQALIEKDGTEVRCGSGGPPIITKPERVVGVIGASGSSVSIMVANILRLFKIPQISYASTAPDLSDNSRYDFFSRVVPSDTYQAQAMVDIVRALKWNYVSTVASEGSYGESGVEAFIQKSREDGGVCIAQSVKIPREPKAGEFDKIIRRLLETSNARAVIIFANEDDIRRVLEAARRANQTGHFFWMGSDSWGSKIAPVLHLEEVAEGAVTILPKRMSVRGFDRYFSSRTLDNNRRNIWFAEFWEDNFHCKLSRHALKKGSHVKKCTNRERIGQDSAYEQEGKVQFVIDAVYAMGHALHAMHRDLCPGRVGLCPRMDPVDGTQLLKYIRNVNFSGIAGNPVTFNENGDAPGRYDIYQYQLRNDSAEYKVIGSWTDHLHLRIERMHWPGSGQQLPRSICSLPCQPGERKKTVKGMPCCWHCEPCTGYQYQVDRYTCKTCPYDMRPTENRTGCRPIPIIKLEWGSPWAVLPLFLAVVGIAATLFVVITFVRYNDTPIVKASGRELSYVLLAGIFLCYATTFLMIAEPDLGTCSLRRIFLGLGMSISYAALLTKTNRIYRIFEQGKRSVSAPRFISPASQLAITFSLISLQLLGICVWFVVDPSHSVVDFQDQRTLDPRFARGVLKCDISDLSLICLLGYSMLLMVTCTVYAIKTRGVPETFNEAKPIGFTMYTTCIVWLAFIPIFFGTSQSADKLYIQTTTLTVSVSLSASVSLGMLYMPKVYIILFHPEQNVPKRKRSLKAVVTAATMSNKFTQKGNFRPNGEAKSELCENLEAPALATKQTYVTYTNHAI

[4] = target: T1, Metabotropic glutamate receptor 8; assay: Agonist activity at mGlu8 (unknown origin) expressed in HEK293 cells coexpressing chimeric Gq/i protein assessed as increase in intracellular calcium accumulation by Fluo-4 AM dye based fluorescence assay; format: functional, cell-based
[5] = target: T2, Metabotropic glutamate receptor 6; assay: Agonist activity at mGlu6 (unknown origin) expressed in HEK293 cells coexpressing chimeric Gq/i protein assessed as increase in intracellular calcium accumulation by Fluo-4 AM dye based fluorescence assay; format: functional, cell-based
[6] = organism: Homo sapiens; assay: (§2) Selectivity ratio of EC50 for mGlu8 (unknown origin) expressed in HEK293 cells coexpressing chimeric Gq/i protein assessed as [3H]inositol phosphate accumulation to EC50 for mGlu4 (unknown origin) expressed in HEK293 cells coexpressing chimeric Gq/i protein assessed as [3H]inositol phosphate accumulation; format: cell-based
Procedure, shortened: (§3)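 Ratio of mGlu8 EC50 to mGlu4 EC50, both from the same functional assay. Both receptors were co-expressed in HEK293 cells with chimeric G-protein and EAAT3 and read by 3H-IP accumulation or by Fluo-4 Ca2+ release.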

[7] = organism: Homo sapiens; assay: as §2, with “increase in intracellular calcium” for “[3H]inositol phosphate”; format: cell-based; procedure, shortened: as §3
[8] = target: T4, Metabotropic glutamate receptor 7 (Homo sapiens, UniProt Q14831); assay: Agonist activity at mGlu7 (unknown origin) expressed in HEK293 cells coexpressing chimeric Gq/i protein assessed as [3H]inositol phosphate accumulation at 300 uM after 30 mins by scintillation and luminescence counting method; format: functional, cell-based; procedure, shortened: as §1
T4 sequence (Q14831 whole entry): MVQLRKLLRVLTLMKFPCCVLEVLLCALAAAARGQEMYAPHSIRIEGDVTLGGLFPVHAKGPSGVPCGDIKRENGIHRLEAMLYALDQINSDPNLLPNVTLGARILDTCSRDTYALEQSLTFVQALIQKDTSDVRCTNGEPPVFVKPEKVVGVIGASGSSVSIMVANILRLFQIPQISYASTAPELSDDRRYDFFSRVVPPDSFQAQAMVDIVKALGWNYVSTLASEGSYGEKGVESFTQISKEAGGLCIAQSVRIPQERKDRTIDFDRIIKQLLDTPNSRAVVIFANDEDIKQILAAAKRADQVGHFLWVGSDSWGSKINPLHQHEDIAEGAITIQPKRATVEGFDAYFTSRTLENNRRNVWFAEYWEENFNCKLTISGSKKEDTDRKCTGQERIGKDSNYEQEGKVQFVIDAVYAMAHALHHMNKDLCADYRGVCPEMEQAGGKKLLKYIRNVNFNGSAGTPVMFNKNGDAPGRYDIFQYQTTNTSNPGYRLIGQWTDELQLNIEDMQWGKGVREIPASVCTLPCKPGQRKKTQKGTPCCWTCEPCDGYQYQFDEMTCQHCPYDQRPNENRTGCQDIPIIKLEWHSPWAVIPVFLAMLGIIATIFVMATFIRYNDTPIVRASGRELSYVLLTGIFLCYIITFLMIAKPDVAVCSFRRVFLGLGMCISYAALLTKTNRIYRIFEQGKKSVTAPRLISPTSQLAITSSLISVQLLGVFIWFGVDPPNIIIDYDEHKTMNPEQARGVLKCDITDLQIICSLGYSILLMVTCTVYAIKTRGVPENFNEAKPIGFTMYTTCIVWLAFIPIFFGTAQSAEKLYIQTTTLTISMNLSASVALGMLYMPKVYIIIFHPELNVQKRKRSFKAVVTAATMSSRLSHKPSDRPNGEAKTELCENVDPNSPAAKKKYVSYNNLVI

[9] = target: T3, Metabotropic glutamate receptor 4; assay: Agonist activity at mGlu4 (unknown origin) expressed in HEK293 cells coexpressing chimeric Gq/i protein assessed as increase in intracellular calcium accumulation at 300 uM by Fluo-4 AM dye based fluorescence assay; format: functional, cell-based
[10] = target: T1, Metabotropic glutamate receptor 8; assay: Agonist activity at mGlu8 (unknown origin) expressed in HEK293 cells coexpressing chimeric Gq/i protein assessed as increase in intracellular calcium accumulation at 300 uM by Fluo-4 AM dye based fluorescence assay; format: functional, cell-based
[11] = target: T4, Metabotropic glutamate receptor 7; assay: Agonist activity at mGlu7 (unknown origin) expressed in HEK293 cells coexpressing chimeric Gq/i protein assessed as increase in intracellular calcium accumulation by Fluo-4 AM dye based fluorescence assay; format: functional, cell-based
[12] = target: T4, Metabotropic glutamate receptor 7; assay: Agonist activity at mGlu7 (unknown origin) expressed in HEK293 cells coexpressing chimeric Gq/i protein assessed as [3H]inositol phosphate accumulation after 30 mins by scintillation and luminescence counting method; format: functional, cell-based; procedure, shortened: as §1
[13] = target: Metabotropic glutamate receptor 4 (Rattus norvegicus) (UniProt P31423); assay: Agonist activity at mGlu4 in rat purkinje cells assessed as increase in mean paired-pulse facilitation at 100 uM treated for 5 mins by whole cell patch clamp assay relative to control; format: cell-based
Metabotropic glutamate receptor 4 (Rattus norvegicus), sequence (P31423 whole entry): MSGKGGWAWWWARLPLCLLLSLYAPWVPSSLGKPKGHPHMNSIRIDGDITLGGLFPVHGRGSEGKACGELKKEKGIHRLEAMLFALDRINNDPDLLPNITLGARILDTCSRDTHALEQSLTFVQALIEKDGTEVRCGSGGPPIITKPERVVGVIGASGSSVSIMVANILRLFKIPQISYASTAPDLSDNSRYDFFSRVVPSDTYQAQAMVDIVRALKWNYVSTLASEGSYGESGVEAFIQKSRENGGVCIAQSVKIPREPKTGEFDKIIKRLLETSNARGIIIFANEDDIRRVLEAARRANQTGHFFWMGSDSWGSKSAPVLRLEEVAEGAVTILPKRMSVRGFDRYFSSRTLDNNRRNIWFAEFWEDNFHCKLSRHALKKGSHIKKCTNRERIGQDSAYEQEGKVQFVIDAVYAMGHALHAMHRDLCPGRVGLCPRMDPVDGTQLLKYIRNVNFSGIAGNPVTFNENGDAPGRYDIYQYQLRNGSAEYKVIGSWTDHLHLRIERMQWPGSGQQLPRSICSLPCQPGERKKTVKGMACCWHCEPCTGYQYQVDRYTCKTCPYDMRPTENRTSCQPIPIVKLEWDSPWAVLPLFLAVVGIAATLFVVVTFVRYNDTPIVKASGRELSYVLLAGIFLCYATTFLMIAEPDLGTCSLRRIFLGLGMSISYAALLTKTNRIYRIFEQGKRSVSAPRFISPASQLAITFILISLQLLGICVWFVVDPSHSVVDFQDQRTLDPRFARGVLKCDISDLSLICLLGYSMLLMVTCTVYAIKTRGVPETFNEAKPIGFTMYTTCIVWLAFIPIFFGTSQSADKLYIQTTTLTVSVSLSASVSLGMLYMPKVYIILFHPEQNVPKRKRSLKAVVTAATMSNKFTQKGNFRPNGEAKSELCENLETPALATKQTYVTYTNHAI
Procedure, shortened: (§4)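 Sagittal cerebellar vermis slices (250 μm) from 18−29-day-old rats. Purkinje cells whole-cell clamped at 28−30 °C. Parallel-fiber EPSCs evoked by paired stimuli 40 ms apart; PPF taken as second/first amplitude, averaged per cell. Agonist bath-applied 5 min from a 40 mM water stock. EC50 and Hill coefficient fitted across independent experiments.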

[14] = target: Glutamate NMDA receptor; Grin1/Grin2a (Rattus norvegicus, UniProt P35439+Q00959); assay: Antagonist activity at rat GluN1a/GluN2A receptors expressed in Xenopus laevis oocytes assessed as inhibition of L-glutamate/[…] induced current amplitude at holding potential of -60 mV by […]; format: cell-based
[15] = target: Ionotropic glutamate receptor NMDA1/2B (Rattus norvegicus, UniProt P35439+Q01097); assay: Antagonist activity at rat GluN1a/mouse GluN2B receptors expressed in Xenopus laevis oocytes assessed as inhibition of L-glutamate/[…] induced current amplitude at holding potential of -60 mV by […]; format: cell-based
[16] = target: Metabotropic glutamate receptor 4 (Rattus norvegicus) (UniProt P31423); assay: Agonist activity at mGlu4 in rat purkinje cells assessed as mean decrease in parallel fiber-induced excitary postsynaptic currents amplitude for first response at 100 uM treated for 5 mins by whole cell patch clamp assay relative to control; format: cell-based; parameters: scale not given: the % may be the effect or the level left; procedure, shortened: as §4
[17] = target: Metabotropic glutamate receptor 4 (Rattus norvegicus) (UniProt P31423); assay: Agonist activity at mGlu4 assessed as decrease in PF-induced presynaptic calcium amplitude in rat coronal slices at 100 uM by Fluo-4FF-AM dye based fluorescence assay relative to control; format: functional; parameters: scale not given: the % may be the effect or the level left
Procedure, shortened: (§5)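 Coronal cerebellar slices (250 μm) from 18−29-day-old rats. Parallel fibers loaded by focal Fluo-4FF-AM (100 μM); recording at least 45 min later at 28−30 °C. Excitation 485 nm, emission 530 nm, photometer in a 20×50 μm window over the molecular layer. ΔF/F bleach-corrected. Agonist bath-applied from a 40 mM water stock; EC50 and Hill coefficient fitted.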

[18] = target: Metabotropic glutamate receptor 4 (Rattus norvegicus) (UniProt P31423); assay: (§6) Agonist activity at mGlu4 assessed as decrease in PF-induced presynaptic calcium amplitude in rat coronal slices by Fluo-4FF-AM dye based fluorescence assay; format: functional; procedure, shortened: as §5
[19] = target: T5, Metabotropic glutamate receptor 4 (Rattus norvegicus, UniProt P31423); assay: as §6; format: functional; procedure, shortened: as §5
T5 sequence (P31423 whole entry): as above

[20] = target: Metabotropic glutamate receptor 4 (Rattus norvegicus) (UniProt P31423); assay: Agonist activity at mGlu4 in rat purkinje cells assessed as mean decrease in parallel fiber-induced excitary postsynaptic currents amplitude for second response at 100 uM treated for 5 mins by whole cell patch clamp assay relative to control; format: cell-based; parameters: scale not given: the % may be the effect or the level left; procedure, shortened: as §4
[21] = target: Metabotropic glutamate receptor 4 (Rattus norvegicus) (UniProt P31423); assay: Agonist activity at mGlu4 in rat purkinje cells assessed as mean decrease in parallel fiber-induced excitary postsynaptic currents amplitude for first response treated for 5 mins by whole cell patch clamp assay; format: cell-based; procedure, shortened: as §4
[22] = target: Metabotropic glutamate receptor 4 (Mus musculus, UniProt Q68EF4); assay: Agonist activity at mGlu4 in C57/Bl6 mouse GP neurons assessed as inhibition of striatopallidal GABAergic inhibitory postsynaptic current amplitude by whole cell patch clamp assay
Metabotropic glutamate receptor 4 (Mus musculus, UniProt Q68EF4), sequence (Q68EF4 whole entry): as the sequence (P31423 whole entry) above, with A24G, P25S, G280A, M339T, L482R, I705V, G713C, T895A counted along it

[23] = target: Metabotropic glutamate receptor 4 (Mus musculus) (UniProt Q68EF4); assay: Agonist activity at mGlu4 in C57/Bl6 mouse GP neurons assessed as inhibition of striatopallidal GABAergic inhibitory postsynaptic current amplitude at 3 uM by whole cell patch clamp assay relative to control
Metabotropic glutamate receptor 4 (Mus musculus), sequence (Q68EF4 whole entry): as the sequence (P31423 whole entry) above, with A24G, P25S, G280A, M339T, L482R, I705V, G713C, T895A counted along it

[24] = organism: Homo sapiens; assay: Selectivity ratio of EC50 for mGlu8 (unknown origin) expressed in HEK293 cells coexpressing chimeric Gq/i protein assessed as [3H]inositol phosphate accumulation to EC50 for mGlu4 (unknown origin) expressed in HEK293 cells coexpressing chimeric Gq/i protein assessed as increase in intracellular calcium accumulation; format: cell-based
[25] = target: T3, Metabotropic glutamate receptor 4; assay: Agonist activity at mGlu4 (unknown origin) expressed in HEK293 cells coexpressing chimeric Gq/i protein assessed as [3H]inositol phosphate accumulation after 30 mins at 100 uM by scintillation and luminescence counting method; format: functional, cell-based; procedure, shortened: as §1
[26] = target: T4, Metabotropic glutamate receptor 7; assay: Agonist activity at mGlu7 (unknown origin) expressed in HEK293 cells coexpressing chimeric Gq/i protein assessed as increase in intracellular calcium accumulation at 300 uM by Fluo-4 AM dye based fluorescence assay; format: functional, cell-based
[27] = target: T5, Metabotropic glutamate receptor 4; assay: Agonist activity at mGlu4 in Wistar rat striatum assessed as decrease in corticostriatal glutamatergic excitatory post-synaptic potential by whole cell patch clamp assay
[28] = target: T5, Metabotropic glutamate receptor 4; assay: Agonist activity at mGlu4 in Wistar rat striatum assessed as decrease in striatal GABAergic inhibitory post-synaptic potential by whole cell patch clamp assay

T1 sequence (O00222 whole entry): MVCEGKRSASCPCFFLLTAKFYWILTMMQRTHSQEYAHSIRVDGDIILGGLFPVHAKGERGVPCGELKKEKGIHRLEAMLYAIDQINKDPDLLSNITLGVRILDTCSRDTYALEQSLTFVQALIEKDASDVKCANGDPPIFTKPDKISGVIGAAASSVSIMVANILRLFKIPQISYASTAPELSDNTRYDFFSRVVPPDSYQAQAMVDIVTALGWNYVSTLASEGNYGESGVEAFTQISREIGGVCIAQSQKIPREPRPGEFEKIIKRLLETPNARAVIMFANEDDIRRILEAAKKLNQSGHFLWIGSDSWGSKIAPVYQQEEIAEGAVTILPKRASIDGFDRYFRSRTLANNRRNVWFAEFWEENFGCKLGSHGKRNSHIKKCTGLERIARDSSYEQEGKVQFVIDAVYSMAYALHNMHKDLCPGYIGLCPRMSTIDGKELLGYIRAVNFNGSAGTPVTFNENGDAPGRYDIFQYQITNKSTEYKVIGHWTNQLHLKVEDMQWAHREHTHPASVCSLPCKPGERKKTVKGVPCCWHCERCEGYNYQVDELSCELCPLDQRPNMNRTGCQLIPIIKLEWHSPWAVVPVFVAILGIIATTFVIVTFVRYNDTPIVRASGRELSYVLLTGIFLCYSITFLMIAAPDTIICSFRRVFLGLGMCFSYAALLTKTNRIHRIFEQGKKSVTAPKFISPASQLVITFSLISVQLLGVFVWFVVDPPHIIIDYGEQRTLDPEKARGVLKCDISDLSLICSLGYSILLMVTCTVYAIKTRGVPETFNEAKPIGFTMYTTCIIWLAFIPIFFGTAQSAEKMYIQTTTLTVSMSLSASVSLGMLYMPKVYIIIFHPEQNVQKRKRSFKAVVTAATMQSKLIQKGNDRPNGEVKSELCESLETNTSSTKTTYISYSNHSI

SMILES	EC50 [1] [µM]	EC50 [2] [µM]	EC50 [3] [µM]	EC50 [4] [µM]	EC50 [5] [µM]	Ratio EC50 [6]	Ratio EC50 [7]	EC50 [11] [µM]	further results
Cc1ccc(C(O)P(=O)(O)CC[C@H](N)C(=O)O)cc1[N+](=O)[O-] (some centres undefined)	5.6	> 100	3.3	1.6	4	1.6	0.5		Activity [8]: inactive
N[C@@H](CCCP(=O)(O)C(O)c1ccc(OCC(=O)O)cc1)C(=O)O (some centres undefined)									Activity [9]: inactive; Activity [10]: inactive
N[C@@H](CCP(=O)(O)C(O)c1ccc(C(F)(F)F)c([N+](=O)[O-])c1)C(=O)O (some centres undefined)		5.7	0.44	1.54	11.9		3.5	> 100	
N[C@@H](CCP(=O)(O)C(O)c1c(F)c(F)c(F)c(F)c1F)C(=O)O (some centres undefined)	18.5		5.6	7.6	30	3.7	1.4	> 100	
N[C@@H](CCP(=O)(O)C(O)c1ccc([N+](=O)[O-])cc1)C(=O)O (some centres undefined)	0.53		0.64	0.49	4.6	1.4	0.8	> 100	
N[C@@H](CCP(=O)(O)C(O)c1ccc(F)c([N+](=O)[O-])c1)C(=O)O (some centres undefined)	1.3	25	0.44	0.66	4	2.1	1.5	> 100	
N[C@@H](CCP(=O)(O)C(O)c1ccc(C(=O)O)cc1)C(=O)O (some centres undefined)	141	31				18			EC50 [12]: 169 µM
N[C@@H](CCP(=O)(O)C(O)c1ccc([N+](=O)[O-])o1)C(=O)O (some centres undefined)	0.3	6.1				2.2			EC50 [12]: 1970 µM
COc1cc(C(O)P(=O)(O)CC[C@H](N)C(=O)O)cc([N+](=O)[O-])c1O (mixture of isomers)			0.9	19.4					Activity [13]: 2.29 to 2.91%; IC50 [14]: 1100 µM; IC50 [15]: 2300 µM; Activity [16]: 39.2%; Activity [17]: 12.5%; Activity [18]: Dose-dependent effect; Imax [18]: 40%; EC50 [19]: 20 µM; Activity [20]: 26.4%; Activity [21]: Dose-dependent effect; EC50 [22]: 0.2 µM; Imax [23]: 40%
N[C@@H](CCP(=O)(O)C(O)c1cccnc1)C(=O)O (some centres undefined)	36		30						Ratio EC50 [24]: 1.2
N[C@@H](CCP(=O)(O)C(O)c1ccccc1C(=O)O)C(=O)O (some centres undefined)									Activity [25]: inactive
N[C@@H](CCP(=O)(O)O)C(=O)O		2.4			1	2.5	2.2	249	EC50 [12]: 337 µM
COc1cc(C(O)P(=O)(O)CCC[C@H](N)C(=O)O)cc([N+](=O)[O-])c1O (some centres undefined)									Activity [9]: inactive; Activity [10]: inactive
N[C@@H](CCP(=O)(O)C(O)c1cccc(C(=O)O)c1)C(=O)O (some centres undefined)	125	> 100				5.8			
N[C@@]1(C(=O)O)C[C@H](C(=O)O)[C@H](C(=O)O)C1	5.1	11				3			EC50 [12]: 280 µM
N[C@@H](CCP(=O)(O)CCC(=O)O)C(=O)O	7.8	31	5.94	6.5	6.7	1.2	1.1	89	
N[C@H](C(=O)O)c1ccc(C(=O)O)c(C(=O)O)c1	0.023		3.2	0.044	3.2 to 6.2	0.012	0.014	30 to 100	
COc1cc(C(N)P(=O)(O)CC[C@H](N)C(=O)O)cc([N+](=O)[O-])c1O (some centres undefined)			11.6		> 100		3		Activity [26]: inactive
N[C@@H](CCP(=O)(O)C(O)c1csc([N+](=O)[O-])c1)C(=O)O (some centres undefined)	0.51	3.6	0.19	0.38		3.2	2		EC50 [12]: 418 µM; EC50 [27]: 9.32 µM; EC50 [28]: 0.32 µM
Nc1ncc(C(O)P(=O)(O)CC[C@H](N)C(=O)O)s1 (some centres undefined)			15	28	> 100		1.9		Activity [26]: inactive
N[C@@H](CCP(=O)(O)C(O)c1cc(O)c(O)c([N+](=O)[O-])c1)C(=O)O (some centres undefined)	5.4		4.3	32.8	26	1.1	7.6	> 100	

Reference: ChEMBL document CHEMBL4033785, “Increased Potency and Selectivity for Group III Metabotropic Glutamate Receptor Agonists Binding at Dual sites” (J Med Chem, 2018)
